Source: the EternaBench riboswitch data

Test system: MS2 coat protein
Assay: apparent Kd, MS2 coat protein; higher = weaker binding; RNA-MaP array; FMN 200 µM where present
Outline: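 The apparent Kd is reported as the median of filtered per-cluster binding-curve fits. To get these curves, designs transcribed by stalled E. coli RNA polymerase on Illumina sequencing-chip clusters were titrated with SNAP-549-labelled MS2 coat protein from 0.7 or 1.5 nM, doubling to 3 µM. Titrations were run without and then with constant ligand in 100 mM Tris-HCl pH 7.5, 80 mM KCl, 4 mM MgCl2, BSA, DTT, yeast tRNA and Tween-20, and green signal was normalised to red-channel RNA signal and control-cluster median Fmax.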

[1] = designed as: OFF switch for flavin mononucleotide, no ligand
[2] = ligand present: flavin mononucleotide, designed as: OFF switch for flavin mononucleotide
[3] = designed as: ON switch for flavin mononucleotide, no ligand
[4] = ligand present: flavin mononucleotide, designed as: ON switch for flavin mononucleotide

Sequence	apparent Kd [1]	apparent Kd [2]	apparent Kd [3]	apparent Kd [4]
AUUGACUGAGGAUAUUGUACUGCUGACAUGAGGAUCACCCAUGUAUGCUAACUCGGCCGUCGAGAAGGCAGUAAUG	39 nM	27.3 nM	–	–
AUUGUAAUGUCAGGAUAUAUUAUAUUUUACAUAGUAGAAGGGAUAAUUAUACUCAUGUACAUGAGGAUCACCCAUGUUAAAUAU	–	–	179 nM	29.6 nM
AUUGUAUAGGAAGGAUAUAGAAUAUUAUUUUAACAUGAGGAUCACCCAUGUAACCUUAUGUGUAGCUAGAAGGUCCAUUUAUUA	99.6 nM	150 nM	–	–
AUUGUAUAGGAAGGAUAUAGAAUAUUAUUUUAACAUGAGGAUCACCCAUGUAACCUUAUGUGUAGCUAGAAGGUCCAUUUGUUA	248 nM	302 nM	–	–
AUUUAUGGCCAGAAGGACAUGAGGAUCACCCAUGUAGGAUAUGGACGAUUUUGCUCGGCGGUUUUUUUAGGAAGCACCGGUGGU	–	–	12.4 nM	7.14 nM
AUUUGAAGGUAGAAGGGUGACAUGAGGAUCACCCAUGUGCGAGCAUCGGACGAAGAUGGCUCGCCACAGGAUAUACCUUCAAAU	–	–	36.7 nM	46.3 nM
AUUUUAAAGGGAGGAUAUACAUGAGGAUCACCCAUGUAAACAUGAGGAUCACCCUUGUAAACAAUGUAGAAGGCCUAAAUCUAU	13 nM	16.1 nM	–	–
AUUUUAAUAUAGGAUAUCGAAUUUAUUAAUUAUCGAGAAGGAUAAACAUGAGGAUCACCCAUGUGGUAUCAUGG	210 nM	274 nM	–	–
AUUUUGUCAGGAUAUGAGUAGUAGGACGAAAGUGUUAUUAUUUAGAAGGGACAUGAGGAUCACCCAUGUUCCUC	12.7 nM	16.2 nM	–	–
AUUUUUAAGGUAGGAUAUAGUAUAAUGGUUUAAUUAGAAGGAUCUCACAUGAGGAUCACCCAUGUAAUAGGAUUACCCAUGUAU	38.8 nM	26.8 nM	–	–
AUUUUUUGUCAUGUACAUGAGGAACAUGAGGAUCACCCAUGUAGAAGGAAUUUUUUUAAGUUUAGUUAGGAUAUACAUAUAUUU	53.9 nM	30 nM	–	–
CAAAACAUCUCCGUGUUUGUCGAACAUGAGGAUCACCCAUGUAGAAGGCAUCGCGCGACGCGGGAUGAGGAUAUACGCUGGAUG	6.18 nM	15.3 nM	–	–
CAAAACGAGGCAGGAUAUCAAUACAUGAGGAUCACCCAUGUGUGACGUAGGCCGGUCUUCGUGACUGAGAAGGGUCUCUAGUUA	11 nM	40.5 nM	–	–
CAAAGGGAAGGAUAUACAUCAGGCGACCUGGUGGGCACCUAACAUGAGGAUCACCCAUGUAGAAGGUCCAGGGA	22.4 nM	14.9 nM	–	–
CAAAGGUGAGGAUAUACAUAACUAUGACGAAAGUCAUAAACACAUGAGGAUCACCCAUGUAGAAGGCACCACAA	26.3 nM	37.9 nM	–	–
CAACCACAUGAGGAUCACCCAUGUGAGGAUAUGAUACUAUGUACUUCGGUACAUAGUAUCAGAAGGCACAGGUG	82 nM	73.4 nM	–	–
CAAUUGGCACAGAAGGGUGACAUGAGGAUCACCCAUGUAGCGUGGUACUCAGGAGGAACCACGCCACAGGAUAUGUGCGGGCAC	–	–	30.3 nM	38.8 nM
CAAUUUAUAACAGGAUAUACAAUACAAUGAUUAGUAGAAGGGUUUAAUACAUGAGGAUCACCCAUGUCAUGUGUCAUAAUAACC	34.3 nM	24.9 nM	–	–
CACAAGAAAGUCGAAGGUUGAAGUAGAAGGUUUAUAACAUGACAUGAGGAUCACCCAUGUGCCAAGAAGGAUAUGCUUUAAUCG	11.4 nM	9.43 nM	–	–
CACCGCGACAAUGCGGUGUCACAUGAGGAUCACCCAUGUUCACAGGAUAUGCGAUAGCCAACGAAGCAGAAGGGUGAUUACUUA	–	–	32.3 nM	172 nM
CACCGUUAAAGAGGAUAUCGUACAUGAGGAUCACCCAUGUAAUAAAUGAGAAUUUCGGAUGUAUGCGAGAAGGCUUAAAUCGGC	52.9 nM	48.3 nM	–	–
CACGGCAUCGGAGGAUAUACAUGAGGAUCACCCAUGUGGGUUGUACGCCGUGUAGAAGGCCGAGACCACCUUCUAGCUGGGAAG	11.7 nM	33.1 nM	–	–
CACGGUGAUGUAGGAUAUACGCUGGAAUACAGCGUAGAAGGACAUGAGGAUCACCCAUGUAAAGUGUCUCCAAAUAACACCGUG	32.5 nM	90.5 nM	–	–
CACGUACAUGAGGAUCACCCAUGUUAGGAUAUGCCGGGUAAGAGAAAACUAAAAAUCCGUAGAAGGGACGAAAC	34.1 nM	33.8 nM	–	–
CACGUCCUCACAGGAUAUGCUGGACUUUGUCCAGCAGAAGGGUGACAUGAGGAUCACCCAUGUAAAAGGACGUGUAUAUUUAAU	–	–	515 nM	41.5 nM
CACUGCAUGUAAGGAUAUCGACUGGAAUACAGUCGAGAAGGUACAUGAGGAUCACCCAUGUAAAUAAUAAUAAAUAAAGCAGUG	15.3 nM	24.4 nM	–	–
CACUGCAUGUAAGGAUAUCGACUGGAUAACAGUCGAGAAGGUACAUGAGGAUCACCCAUGUAAAUAAUAAUAAAUAAAGCAGUG	15.1 nM	25.1 nM	–	–
CAGAGGAUGUAAGGAUAUCGUCAGGAUAACUGACGAGAAGGUACAUGAGGAUCACCCAUGUAACUCUAAUAAUAAUAACCUCUG	11.7 nM	17.3 nM	–	–

Sequence	apparent Kd [1]	apparent Kd [2]	apparent Kd [3]	apparent Kd [4]
CAGCCCUGAGGAUAUCCCUACUCGCACAUGAGGAUCACCCAUGUCCUCCUCCGGGCUUCGGGAGAAGGCAGGUCUC	22.4 nM	93.5 nM	–	–
CAGCGAAAGCUGAAUCUGUAGAGAGAGGAUAUACGAGGCGAAAUCCAUACAUGAGGAUCACCCAUGUAGAAGGCUCUCUACAGU	155 nM	363 nM	–	–
CAGCUACCCAGUAUGGGUUUAUGUGCAGAAGGCCAGGUACAUGAGGAUCACCCAUGUAAAGAUAUGGAGGAUAUGUUAGUGAAU	–	–	17.9 nM	6.66 nM
CAGCUCGUGUGAGGAUAUGCCGCCGUUUCGGCUGCAGAAGGUGCUACGUUACAUGAGGAUCACCCAUGUCUCUGUUGUUUCGUU	–	–	23.5 nM	20.6 nM
CAGCUCUGAGGAUAUCCACCCUCGUACAUGAGGAUCACCCAUGUUUCCCUCUGGGCUUUCGGAGAAGGCAGGUAUC	59.1 nM	55.3 nM	–	–
CAGCUGAAUGUGAGGAUAUUACGAGCUGCGGCUCGUGAGAAGGCACAUGAGGAUCACCCAUGUCUCAACAGCUG	37.2 nM	741 nM	–	–
CAGGAUAGAGGAUAUACAUAGAUACAGAUUCAUGUAAUCCUACAUGAGGAUCACCCAUGUAGAAGGCUAUCCUG	14.9 nM	64.9 nM	–	–
CAGGGUAGAGGAUAUACGUAGGUACAGAUCUGUGUGAUCCUACAUGAGGAUCACCCAUGUAGAAGGCUAGCCUG	356 nM	39.4 nM	–	–
CAGGGUCGUAUUCAGCCCGUCCACAUGAGGAUCACCCAUGUCAAGGAUAUAGAUUAAAAUACAAGCUAGAAGGUGACGCUGGGU	14.3 nM	42.6 nM	–	–
CAGGUAGACUGAGGAUAUACAAAAGACCUAGUCUAUCUAGGUCAACUCACAUGAGGAUCACCCAUGUAGAAGGCAGUCUGCCUG	19.3 nM	70.9 nM	–	–
CAGGUAGACUGAGGAUAUACAUACCAUCAGCUAGUCUAUCUAGCUGUCACAUGAGGAUCACCCAUGUAGAAGGCAGUCUGCCUG	30.5 nM	122 nM	–	–
CAGGUAGACUGAGGAUAUACAUUAAACAGCUAGUCUAUCUAGCUGCUCACAUGAGGAUCACCCAUGUAGAAGGCAGUCUGCCUG	26.1 nM	75 nM	–	–
CAGGUGUUAGGAUAUCGGAGAUCGAGACCGACGGGAUGAGCCGAGAAGGAACAUGAGGAUCACCCAUGUAGGUG	575 nM	247 nM	–	–
CAGUAAUUCGAAGGAUAUGGUUACAUGAGGAUCACCCAUGUAUGAUUUGUGAUCUUAAAAUUGAUCCAGAAGGUCGAAUUACUG	206 nM	330 nM	–	–
CAGUACUGAGGAUAUACAUGAGGAUCACCCAUGUAAAAAACCUACGAAAGUAGGACAUGUAGAAGGCAGUACUG	24.2 nM	76.7 nM	–	–
CAGUACUGAGGAUAUACAUGAGGAUCACCCAUGUCUUAAAAGUAGGAUACUACUAUUAGUAGAAGGCAGUACUG	13.2 nM	34.9 nM	–	–
CAGUAGAUCCGAGGAUAUACAAUCCGGAAACGGUACAUGAGGAUCACCCAUGUAGAAGGCGGAUCUACAGGUACUAAAGUACCU	5.56 nM	8.31 nM	–	–
CAGUCUACAGGAUAUACAUGAGGAUCACCCAUGUGUAUCAACCUUCUGUAAUCCUCAUGUAGAAGGGUAGACUG	16.3 nM	13.7 nM	–	–
CAGUGCUGUCGAGAGGAUAUGCGGUGAUGGACAUGAGGAUCACCCAUGUUAGCGACAGCAUCACGGCAGAAGGCUCUACCCACUG	–	–	29.4 nM	17 nM
CAGUUCUGAGGAUAUCCACCCUCGUACAUGAGGAUCACCCAUGUUUCCCUCUGGGCUUUCGGAGAAGGCAGGUAUC	51.4 nM	50.4 nM	–	–
CAGUUGGGCUCAGGAUAUCGGGUUUAACAUGAGGAUCACCCAUGUCGUCCGCGAAAGCGGAAUCACGAGAAGGGAGACCAGCGA	–	–	9.12 nM	6.42 nM
CAUAACUUUGAUCUCUCCUACAUGAGGAUCACCCAUGUUGAGAGAAGGAGGCGGCAGAGUGCUGCCUAGGAUAUCUGAAGGGUC	6.19 nM	7.28 nM	–	–
CAUGGACGGUUAGGAUAUGACCUUUAAUGAAAGUCAGAAGGGAUCGCACAUGAGGAUCACCCAUGUCGCAGACUCGGGCGACUU	14.9 nM	21.1 nM	–	–
CAUUAAUUAAUUAGUUUAUAAAUACAGGAUAUGUUACAUGAGGAUCACCCAUGUUUACAUGGGAUACAGAAGGGUAAAUCAAUA	192 nM	145 nM	–	–
CAUUAAUUAAUUAGUUUAUACAUACAGGAUAUGUUACAUGAGGAUCACCCAUGUUUACAUGGGAUACAGAAGGGUAAAUAAAGA	477 nM	310 nM	–	–
CAUUAAUUCAUUAUAGUAAUUUUACAGGAUAUGUAACAUGAGGAUCACCCAUGUAUUCUAGGUUAACAGAAGGGUAUUACUUGU	28.9 nM	20.7 nM	–	–
CAUUAAUUCAUUAUAUUAAUUUUACAGGAUAUGUAACAUGAGGAUCACCCAUGUAUUCUAGGUUAACAGAAGGGUAUUGCUUGU	24.5 nM	21.3 nM	–	–
